# Assay results reported in ChEMBL document CHEMBL4831495, “Discovery of novel BCR-ABL PROTACs based on the cereblon E3 ligase design, synthesis, and biological evaluation” (Eur J Med Chem, 2021).
# Legend:
# [1] = test system: K562; test: Antiproliferative activity against human K562 cells assessed as cell growth inhibition measured after 48 hrs by CCK8 assay; type: functional, cell-based; conditions: K562, 48 h
# How it was run: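 Cells were seeded at 3000-20,000 per well and given 3-fold serial dilutions of compound in medium. After 2 days at 37 °C in 5% CO2, CCK-8 reagent was added for 2-4 h and absorbance was read at 450 nm.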
# [2] = target: Protein cereblon/Tyrosine-protein kinase ABL1/Breakpoint cluster region protein (Homo sapiens, UniProt P00519+P11274+Q96SW2); test: PROTAC activity at CRBN/Bcr-Abl in human K562 cells assessed as degrading activity by Western blotting analysis; type: cell-based
# [3] = MRT (0 to t) in Wistar rat at 2 mg/kg, iv by LC-MS/MS analysis; type: ADME, organism-based; conditions: in vivo
# How it was run: (§1)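 Single intravenous dose of 2 mg/kg into the femoral vein of female Wistar rats, given as a solution in NMP/PEG200 (1:9, v/v). Plasma was collected by sublingual vein bleeding at 0.083, 0.25, 0.5, 1, 2, 4, 6, 8, 12 and 24 h from one group of rats (n = 3). Samples were extracted and quantified by LC-MS/MS, LOQ 2.5 ng/mL.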
# [4] = AUC (0 to t) in Wistar rat at 2 mg/kg, iv by LC-MS/MS analysis; type: ADME, organism-based; design: dose 2 mg/kg; conditions: in vivo; how it was run: as §1
# [5] = Cmax in Wistar rat at 2 mg/kg, iv by LC-MS/MS analysis; type: ADME, organism-based; design: route intravenous, dose 2 mg/kg; conditions: in vivo; how it was run: as §1
# [6] = Apparent volume of distribution during terminal state in Wistar rat at 2 mg/kg, iv by LC-MS/MS analysis; type: ADME, organism-based; conditions: in vivo, read-out: Vz; how it was run: as §1
# [7] = Clearance in Wistar rat at 2 mg/kg, iv by LC-MS/MS analysis; type: ADME, organism-based; conditions: in vivo; how it was run: as §1
# [8] = Tmax in Wistar rat at 2 mg/kg, iv by LC-MS/MS analysis; type: ADME, organism-based; conditions: in vivo; how it was run: as §1
# [9] = Half life in Wistar rat at 2 mg/kg, iv by LC-MS/MS analysis; type: ADME, organism-based; conditions: in vivo; how it was run: as §1
# [10] = Apparent volume of distribution during steady state in Wistar rat at 2 mg/kg, iv by LC-MS/MS analysis; type: ADME, organism-based; conditions: in vivo, read-out: Vdss; how it was run: as §1
# [11] = test system: K562; test: Antitumor activity against human K562 cells xenografted in NOD-SCID mouse assessed as tumor growth inhibition at 5 mg/kg, po administered daily 10 days; conditions: 240 h, read-out: TGI
# Chain of Protein cereblon/Tyrosine-protein kinase ABL1/Breakpoint cluster region protein (P00519 whole entry): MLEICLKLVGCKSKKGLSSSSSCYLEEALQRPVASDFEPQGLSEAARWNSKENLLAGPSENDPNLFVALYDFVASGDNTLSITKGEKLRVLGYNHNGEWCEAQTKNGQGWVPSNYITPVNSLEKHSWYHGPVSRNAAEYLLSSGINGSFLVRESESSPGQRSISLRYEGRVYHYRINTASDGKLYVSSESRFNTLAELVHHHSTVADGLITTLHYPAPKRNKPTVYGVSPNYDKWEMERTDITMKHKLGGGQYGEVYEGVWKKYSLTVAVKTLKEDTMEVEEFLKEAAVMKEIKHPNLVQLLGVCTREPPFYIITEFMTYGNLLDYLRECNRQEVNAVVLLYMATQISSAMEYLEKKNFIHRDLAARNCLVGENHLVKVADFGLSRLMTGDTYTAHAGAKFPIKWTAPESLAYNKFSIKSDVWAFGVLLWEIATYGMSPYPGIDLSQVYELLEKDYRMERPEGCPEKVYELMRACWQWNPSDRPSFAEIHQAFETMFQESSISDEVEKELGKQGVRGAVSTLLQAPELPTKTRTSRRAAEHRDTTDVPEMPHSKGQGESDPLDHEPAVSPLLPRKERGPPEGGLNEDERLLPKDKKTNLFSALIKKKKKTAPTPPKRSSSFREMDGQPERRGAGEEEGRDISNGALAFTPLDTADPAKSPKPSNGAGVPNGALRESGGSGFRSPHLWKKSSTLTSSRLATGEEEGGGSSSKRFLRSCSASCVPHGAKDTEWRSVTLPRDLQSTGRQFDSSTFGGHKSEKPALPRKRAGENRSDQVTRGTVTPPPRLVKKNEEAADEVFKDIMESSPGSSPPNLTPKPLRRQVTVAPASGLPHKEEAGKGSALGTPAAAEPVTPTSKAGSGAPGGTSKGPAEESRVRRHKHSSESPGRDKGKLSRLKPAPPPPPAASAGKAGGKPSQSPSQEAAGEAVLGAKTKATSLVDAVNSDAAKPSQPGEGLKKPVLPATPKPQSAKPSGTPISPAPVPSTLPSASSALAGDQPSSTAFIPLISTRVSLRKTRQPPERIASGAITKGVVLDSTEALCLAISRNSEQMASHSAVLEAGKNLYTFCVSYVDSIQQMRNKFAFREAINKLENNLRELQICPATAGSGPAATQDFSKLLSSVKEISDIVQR
# Chain of Protein cereblon/Tyrosine-protein kinase ABL1/Breakpoint cluster region protein (P11274 whole entry): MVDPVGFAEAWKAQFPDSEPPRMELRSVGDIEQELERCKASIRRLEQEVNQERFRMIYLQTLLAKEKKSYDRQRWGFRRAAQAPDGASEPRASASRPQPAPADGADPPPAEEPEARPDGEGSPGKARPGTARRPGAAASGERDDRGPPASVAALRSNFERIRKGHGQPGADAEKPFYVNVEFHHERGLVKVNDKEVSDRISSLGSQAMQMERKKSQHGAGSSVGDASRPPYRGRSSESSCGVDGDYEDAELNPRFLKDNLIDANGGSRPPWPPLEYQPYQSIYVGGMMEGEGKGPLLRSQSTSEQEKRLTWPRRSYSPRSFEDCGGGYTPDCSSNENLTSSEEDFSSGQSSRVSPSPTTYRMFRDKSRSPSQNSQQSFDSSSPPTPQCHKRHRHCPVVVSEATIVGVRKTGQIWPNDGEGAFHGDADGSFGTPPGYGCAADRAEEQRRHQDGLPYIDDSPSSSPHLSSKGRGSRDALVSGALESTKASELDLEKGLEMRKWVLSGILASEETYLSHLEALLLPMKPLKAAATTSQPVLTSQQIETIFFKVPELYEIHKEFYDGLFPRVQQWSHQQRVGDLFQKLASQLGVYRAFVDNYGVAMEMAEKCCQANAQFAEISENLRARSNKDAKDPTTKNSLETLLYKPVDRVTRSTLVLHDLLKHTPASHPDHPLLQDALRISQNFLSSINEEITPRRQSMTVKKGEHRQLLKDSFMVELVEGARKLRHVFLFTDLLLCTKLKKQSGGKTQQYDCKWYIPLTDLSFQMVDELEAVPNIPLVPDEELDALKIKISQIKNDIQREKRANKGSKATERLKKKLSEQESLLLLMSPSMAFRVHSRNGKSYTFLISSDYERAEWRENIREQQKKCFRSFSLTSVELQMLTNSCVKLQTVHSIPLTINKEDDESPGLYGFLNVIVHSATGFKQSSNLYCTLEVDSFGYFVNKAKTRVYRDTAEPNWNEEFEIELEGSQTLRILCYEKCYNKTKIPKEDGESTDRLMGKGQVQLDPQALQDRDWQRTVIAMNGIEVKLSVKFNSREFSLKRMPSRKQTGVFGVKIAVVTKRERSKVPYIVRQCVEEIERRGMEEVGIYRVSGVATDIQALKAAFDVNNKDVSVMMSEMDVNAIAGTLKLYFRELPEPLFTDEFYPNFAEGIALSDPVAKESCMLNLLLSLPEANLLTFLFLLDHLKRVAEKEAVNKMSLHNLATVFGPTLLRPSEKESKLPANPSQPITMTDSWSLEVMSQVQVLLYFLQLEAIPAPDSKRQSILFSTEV
# Chain of Protein cereblon/Tyrosine-protein kinase ABL1/Breakpoint cluster region protein (Q96SW2 whole entry): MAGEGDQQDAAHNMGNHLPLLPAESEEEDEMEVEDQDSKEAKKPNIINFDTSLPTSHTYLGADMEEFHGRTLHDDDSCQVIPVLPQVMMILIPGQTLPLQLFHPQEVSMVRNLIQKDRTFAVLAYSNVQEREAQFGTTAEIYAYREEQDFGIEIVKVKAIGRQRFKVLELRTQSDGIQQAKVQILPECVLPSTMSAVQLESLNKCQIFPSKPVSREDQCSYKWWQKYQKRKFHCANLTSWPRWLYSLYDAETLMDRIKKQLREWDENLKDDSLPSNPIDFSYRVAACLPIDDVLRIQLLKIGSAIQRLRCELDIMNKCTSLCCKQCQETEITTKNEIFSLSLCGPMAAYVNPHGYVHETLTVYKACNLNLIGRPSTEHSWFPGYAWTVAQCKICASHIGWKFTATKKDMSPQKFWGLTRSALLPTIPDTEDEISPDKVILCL
SMILES,IC50 [1] [nM],DC50 [2] [nM],other results
Nc1cccc2c1CN(C1CCC(=O)NC1=O)C2=O (configuration not stated) [LENALIDOMIDE],> 10000,–,–
Cc1nc(Nc2ncc(C(=O)Nc3c(C)cccc3Cl)s2)cc(N2CCN(CCSc3cccc4c3CN(C3CCC(=O)NC3=O)C4=O)CC2)n1 (configuration not stated),0.51,2.7,–
Cc1nc(Nc2ncc(C(=O)Nc3c(C)cccc3Cl)s2)cc(N2CCN(C(=O)CCOCCOCCNc3cccc4c3C(=O)N(C3CCC(=O)NC3=O)C4=O)CC2)n1 (configuration not stated),8.05,17.5,MRT last [3]: 27 min; AUC(0-t) [4]: 496 ng·h/mL; Cmax [5]: 1140 ng/mL; Vd [6]: 3.59 L/kg; clearance [7]: 67.1 mL/min/kg; Tmax [8]: 4.8 min; half-life [9]: 37.2 min; Vd [10]: 1.93 L/kg
Cc1nc(Nc2ncc(C(=O)Nc3c(C)cccc3Cl)s2)cc(N2CCN(C(=O)CCCCCCNc3cccc4c3C(=O)N(C3CCC(=O)NC3=O)C4=O)CC2)n1 (configuration not stated),1.47,9,–
Cc1nc(Nc2ncc(C(=O)Nc3c(C)cccc3Cl)s2)cc(N2CCN(C(=O)CCCCNc3cccc4c3CN(C3CCC(=O)NC3=O)C4=O)CC2)n1 (configuration not stated),4.2,11.1,–
Cc1nc(Nc2ncc(C(=O)Nc3c(C)cccc3Cl)s2)cc(N2CCN(C(=O)CCCNc3cccc4c3C(=O)N(C3CCC(=O)NC3=O)C4=O)CC2)n1 (configuration not stated),5.5,7.8,–
Cc1nc(Nc2ncc(C(=O)Nc3c(C)cccc3Cl)s2)cc(N2CCN(C(=O)CCOCCNc3cccc4c3C(=O)N(C3CCC(=O)NC3=O)C4=O)CC2)n1 (configuration not stated),18.4,8.7,–
Cc1nc(Nc2ncc(C(=O)Nc3c(C)cccc3Cl)s2)cc(N2CCN(CCCCNc3cccc4c3C(=O)N(C3CCC(=O)NC3=O)C4=O)CC2)n1 (configuration not stated),0.28,2.7,MRT last [3]: 93 min; AUC(0-t) [4]: 1330 ng·h/mL; Cmax [5]: 1450 ng/mL; Vd [6]: 4.02 L/kg; clearance [7]: 24.1 mL/min/kg; Tmax [8]: 4.8 min; half-life [9]: 116 min; Vd [10]: 2.78 L/kg
Cc1nc(Nc2ncc(C(=O)Nc3c(C)cccc3Cl)s2)cc(N2CCN(C(=O)CCOCCOCCOCCNc3cccc4c3C(=O)N(C3CCC(=O)NC3=O)C4=O)CC2)n1 (configuration not stated),14.8,18.4,–
Cc1nc(Nc2ncc(C(=O)Nc3c(C)cccc3Cl)s2)cc(N2CCN(C(=O)COc3cccc4c3C(=O)N(C3CCC(=O)NC3=O)C4=O)CC2)n1 (configuration not stated),7,11.1,–
Nc1cccc2c1C(=O)N(C1CCC(=O)NC1=O)C2=O (configuration not stated) [POMALIDOMIDE],> 10000,–,–
Cc1nc(Nc2ncc(C(=O)Nc3c(C)cccc3Cl)s2)cc(N2CCN(CCO)CC2)n1 [DASATINIB],–,–,inhibition in vivo at 5 mg/kg [11]: 95.1%
